Active and inactive are the calls of the source. The calls are words filed in the database; no cut-off is given here.
What was measured:
Hepatitis B virus [1] = test: Antiviral activity against HBV infected in human HepG2.2.15 cells assessed as reduction in intracellular viral DNA level at 50 uM incubated for 4 days prior to compound washout followed by compound addition and measured after 4 days by fluorogenic probe based RT-qPCR analysis relative to control; type: functional; settings: for inhibition at 50 µM: HepG2.2.15, 192 h, time 8 day; for inhibition: time 8.0 day
HepG2 2.2.15 [2] = test: Cytotoxicity against human HepG2.2.15 cells assessed as reduction in cell viability at 50 uM incubated for 4 days prior to compound washout followed by compound addition and measured after 4 days by CCK8 assay relative to control; type: cell-based; settings: hepg2 2.2.15, 192 h, time 8 day
Hepatitis B virus [3] = test: Antiviral activity against HBV infected in human HepG2.2.15 cells assessed as […] at 100 uM incubated for 4 days prior to compound washout followed by compound addition and measured after 4 days by fluorogenic probe based RT-qPCR analysis relative to control; type: functional; settings: for inhibition at 100 µM: HepG2.2.15, 192 h, time 8 day
[4] = Cytotoxicity against human HepG2.2.15 cells assessed as reduction in cell viability incubated for 4 days prior to compound washout followed by compound addition and measured after 4 days by CCK8 assay; type: cell-based, HepG2 2.2.15; settings: time 8 day
Outline: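 Cytotoxicity in HepG2.2.15 cells was measured with five doses (100, 20, 4, 0.8, 0.16 µM) over 8 days, with medium changed on day 4. CCK-8 (10%) was added 0.5 h before the end, OD was read at 450/630 nm, and CC50 is the concentration killing 50% of cells against untreated controls.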

Hepatitis B virus [5] = test: Antiviral activity against HBV infected in human HepG2.2.15 cells assessed as reduction in HBeAg secretion incubated for 4 days prior to compound washout followed by compound addition and measured after 4 days by ELISA; type: functional, organism-based
Outline: (§1)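 Five doses (100, 20, 4, 0.8, 0.16 µM) were added in triplicate to HepG2.2.15 cultures for 8 days, with fresh medium on day 4 and untreated controls. Day-8 supernatants were assayed for HBsAg and HBeAg by ELISA kit with absorbance read-out. IC50 is the concentration giving 50% inhibition of antigen secretion.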

Hepatitis B virus [6] = test: Antiviral activity against HBV infected in human HepG2.2.15 cells assessed as reduction in HBsAg secretion incubated for 4 days prior to compound washout followed by compound addition and measured after 4 days by ELISA; type: functional, organism-based; outline: as §1
HepG2 2.2.15 [7] = test: Cytotoxicity against human HepG2.2.15 cells assessed as reduction in cell viability at 100 uM incubated for 4 days prior to compound washout followed by compound addition and measured after 4 days by CCK8 assay relative to control; type: cell-based; settings: hepg2 2.2.15, 192 h, time 8 day
Outline: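 Three wells of 4000 HepG2.2.15 cells per well received a single 100 µM concentration for 8 days, with medium replaced on day 4. CCK-8 (10%) was added 0.5 h before the end, and OD was read at 450 and 630 nm. Percent cell death was calculated against untreated cells.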

[8] = Selectivity index, ratio of CC50 for human HepG2.2.15 cells to IC50 for antiviral activity against HBV infected in human HepG2.2.15 cells assessed as reduction in intracellular viral DNA level; type: toxicity, cell-based; settings: read-out: Ratio CC50/IC50
Hepatitis B virus [9] = test: Antiviral activity against HBV infected in human HepG2.2.15 cells assessed as […] incubated for 4 days prior to compound washout followed by compound addition and measured after 4 days by fluorogenic probe based RT-qPCR analysis; type: functional, organism-based
Hepatitis B virus [10] = test: Antiviral activity against HBV infected in human HepG2.2.15 cells assessed as reduction in intracellular viral DNA level at 20 uM incubated for 4 days prior to compound washout followed by compound addition and measured after 4 days by fluorogenic probe based RT-qPCR analysis relative to control; type: functional
HepG2 2.2.15 [11] = test: Cytotoxicity against human HepG2.2.15 cells assessed as reduction in cell viability at 20 uM incubated for 4 days prior to compound washout followed by compound addition and measured after 4 days by CCK8 assay relative to control; type: cell-based; settings: hepg2 2.2.15, 192 h, time 8 day
[12] = Selectivity index, ratio of CC50 for human HepG2.2.15 cells to IC50 for antiviral activity against HBV infected in human HepG2.2.15 cells assessed as reduction in HBeAg secretion; type: toxicity, cell-based; settings: read-out: Ratio CC50/IC50
[13] = Selectivity index, ratio of CC50 for human HepG2.2.15 cells to IC50 for antiviral activity against HBV infected in human HepG2.2.15 cells assessed as reduction in HBsAg secretion; type: toxicity, cell-based; settings: read-out: Ratio CC50/IC50
Hepatitis B virus [14] = test: Binding affinity to recombinant HBV capsid protein assessed as response value at 100 uM by surface plasmon resonance analysis (reference value: 14.56)
Outline: (§2)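 Recombinant HBV capsid protein purified and amine-coupled to a CM5 sensor chip. Six doses of test compound run with running buffer containing 5% DMSO, plus eight solvent-calibration solutions and 50% DMSO solution. Samples centrifuged 15 min before loading. PBS and NaAc-HAc buffers used. Binding read as SPR response.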

[15] = Cytotoxicity against human HepG2.2.15 cells assessed as reduction in cell viability incubated for 4 days prior to compound washout followed by compound addition and measured after 4 days by […]; type: cell-based, HepG2 2.2.15; settings: time 8 day
Hepatitis B virus [16] = test: Binding affinity to recombinant HBV capsid protein assessed as response value at 25 uM by surface plasmon resonance analysis (reference value: 14.56); outline: as §2
Hepatitis B virus [17] = test: (§3) Binding affinity to recombinant HBV capsid protein by surface plasmon resonance analysis; outline: as §2
[18] = as §3; parameters: species or system Hepatitis B virus; outline: as §2
Hepatitis B virus [19] = test: Binding affinity to recombinant HBV capsid protein assessed as response value at 6.25 uM by surface plasmon resonance analysis (reference value: 14.56); outline: as §2
Hepatitis B virus [20] = test: Antiviral activity against HBV infected in human HepG2.2.15 cells assessed as reduction in intracellular viral DNA level incubated for 8 days by fluorogenic probe based RT-qPCR analysis; settings: HepG2.2.15, 192 h
Hepatitis B virus [21] = test: Binding affinity to recombinant HBV capsid protein assessed as response value at 50 uM by surface plasmon resonance analysis (reference value: 14.56); outline: as §2
Hepatitis B virus [22] = test: Binding affinity to recombinant HBV capsid protein assessed as response value at 12.5 uM by surface plasmon resonance analysis (reference value: 14.56); outline: as §2

With `CC(C)Cc1nc(-c2cccc(F)c2)ncc1C(=O)NCc1ccc(F)cc1` the inhibition at 50 µM (Hepatitis B virus [1]) was 35.6% and the Activity (HepG2 2.2.15 [2]) was “Non-Toxic”.
In the case of `CC(C)Cc1nc(-c2ccccc2)ncc1C(=O)NCc1ccccc1`, the inhibition (Hepatitis B virus [1]) is reported as “inactive” and the Activity (HepG2 2.2.15 [2]) is reported as “Non-Toxic”.
`Nc1ccn([C@@H]2CS[C@H](CO)O2)c(=O)n1` [LAMIVUDINE] gave an inhibition at 100 µM (Hepatitis B virus [3]) of 87.9%, a CC50 at 192 h [4] greater than 100 µM and an IC50 (Hepatitis B virus [5]) greater than 100 µM. It also gave an IC50 (Hepatitis B virus [6]) greater than 100 µM, an Activity (HepG2 2.2.15 [7]) of 12.7% and a selectivity ratio [8] greater than 167. The IC50 (Hepatitis B virus [9]) was 0.6 µM.
With `CC(C)Cc1nc(-c2cc3ccccc3s2)sc1C(=O)NCc1ccc(F)cc1` the inhibition at 20 µM (Hepatitis B virus [10]; HepG2.2.15, 192 h, time 8 day) was 21.1% and the Activity (HepG2 2.2.15 [11]) was “Non-Toxic”.
For `COC(=O)c1nc(-c2ccccc2OC)cnc1NC(=O)c1ccccc1`, the inhibition (Hepatitis B virus [1]) was “inactive” and the Activity (HepG2 2.2.15 [2]) was 5.7%.
With `CC(C)Cc1nc(NC(=O)c2cccs2)sc1C(=O)NCc1ccc(F)cc1` the inhibition (Hepatitis B virus [10]; time 8.0 day) was “inactive” and the Activity (HepG2 2.2.15 [11]) was 15.2%.
`CC(C)Cc1sc(-c2nccs2)nc1C(=O)NCc1ccc(F)cc1F` gave a selectivity ratio [12] of 1.5, an inhibition at 100 µM (Hepatitis B virus [3]) of 83.8% and a CC50 at 192 h [4] of 45.4 µM. For the same compound, the selectivity ratio [13] was 2.2, the IC50 (Hepatitis B virus [5]) was 30.1 µM and the IC50 (Hepatitis B virus [6]) was 21 µM. The Activity (HepG2 2.2.15 [7]) was 24.9%, the selectivity ratio [8] was 16.8 and the IC50 (Hepatitis B virus [9]) was 2.7 µM.
With `CCOC(=O)c1cn(-c2cccc(F)c2)nc1NCc1ccccc1` the inhibition at 100 µM (Hepatitis B virus [3]) was 14.6% and the Activity (HepG2 2.2.15 [7]) was “Non-Toxic”.
Compound `O=C(NCc1ccc(F)cc1F)c1cn(-c2nccs2)nc1NCc1ccccc1` has an inhibition at 100 µM (Hepatitis B virus [3]) of 32.9% and an Activity (HepG2 2.2.15 [7]) of 16.9%.
In the case of `CCOC(=O)c1cnc(-c2ccccc2)nc1CC(C)C`, the inhibition at 50 µM (Hepatitis B virus [1]) is reported as 37.3% and the Activity (HepG2 2.2.15 [2]) is reported as “Non-Toxic”.
Compound `O=C(NC1CC1)c1cn(-c2cccc(F)c2)nc1NCc1ccccc1` has an inhibition at 100 µM (Hepatitis B virus [3]) of 38.8% and an Activity (HepG2 2.2.15 [7]) of 40.8%.
In the case of `CCOC(=O)c1cn(-c2cccc(F)c2)nc1SC1CCCCC1`, the inhibition (Hepatitis B virus [3]; time 8.0 day) is reported as “inactive” and the Activity (HepG2 2.2.15 [7]) is reported as 18.1%.
`CC(C)Cc1sc(-c2nccs2)nc1C(=O)NCc1ccc(F)cc1` showed a selectivity ratio [12] of 1.9, an inhibition at 100 µM (Hepatitis B virus [3]) of 97.3% and a CC50 at 192 h [4] of 59.2 µM. It also gave an Activity (Hepatitis B virus [14]) of 63.5 RU, a CC50 at 192 h [15] of 50.4 µM and a selectivity ratio [13] of 1.9. For the same compound, the IC50 (Hepatitis B virus [5]) was 31.7 µM, the IC50 (Hepatitis B virus [6]) was 31.7 µM and the Activity (Hepatitis B virus [16]) was 38.4 RU. For the same compound, the Activity (Hepatitis B virus [17]) was “Dose-dependent effect”, the Kd [18] was 50.6 µM and the Activity (HepG2 2.2.15 [7]) was 98.8%. The Activity (Hepatitis B virus [19]) was 17.7 RU, the IC50 (Hepatitis B virus [20]) was 1.33 µM and the Activity (Hepatitis B virus [21]) was 41.4 RU. For the same compound, the selectivity ratio [8] was 25.7, the IC50 (Hepatitis B virus [9]) was 2.3 µM and the Activity (Hepatitis B virus [22]) was 23.9 RU.
